Results published in ChEMBL document CHEMBL1139126, “Diazenedicarboxamides as inhibitors of D-alanine-D-alanine ligase (Ddl)” (Bioorg Med Chem Lett, 2007).
In brackets after ≈: the same amount, converted by molar mass.

system: not listed separately; assay: Inhibition of Escherichia coli DdlB
How it was run: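 Purified E. coli DdlB in 38.5 mM Hepes pH 8.0, 3.25 mM MgCl2, 6.5 mM (NH4)2SO4, 700 µM D-Ala, 500 µM ATP, 5% DMSO, with a range of inhibitor concentrations. Incubated 30 min at 37 °C. Released phosphate detected by Biomol reagent, A650 after 5 min. IC50 taken from residual activity versus no-inhibitor control. Means of two independent experiments.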

| SMILES | IC50 [µM] |
| --- | --- |
| CCC(C)c1ccc(NC(=O)/N=N/C(=O)NCCCl)cc1 (stereo not drawn) | 25 |
| O=C(/N=N/C(=O)NCc1ccccn1)NCCCl | 119 |
| CC(C)c1ccc(NC(=O)/N=N/C(=O)NCCCl)cc1 | 49 |
| N[C@@H]1CONC1=O [CYCLOSERINE] | 314 |
| O=C(/N=N/C(=O)NCCCl)NCCCl | 133 |

Continued, values first:

| IC50 [µM] | SMILES |
| --- | --- |
| 123 | O=C(/N=N/C(=O)NCc1cccnc1)NCc1cccnc1 |
| 15 | O=C(/N=N/C(=O)Nc1cccc(Cl)c1)NCc1cccnc1 |
| 121 | O=C(/N=N/C(=O)NC1CCCCC1)NCc1ccncc1 |
| 73 | O=C(/N=N/C(=O)Nc1ccc(F)cc1)NCc1ccncc1 |
| 236 | O=C(/N=N/C(=O)NCc1ccncc1)NCCCl |
| 33 | O=C(/N=N/C(=O)Nc1cccc(Cl)c1)NCc1ccncc1 |
| 36 | O=C(/N=N/C(=O)Nc1ccccc1)NCc1cccnc1 |
| > 500 | CC(C)(C)c1ccc(NC(=O)/N=N/C(=O)NCc2ccncc2)cc1 |
| 111 | O=C(/N=N/C(=O)Nc1ccccc1)NCc1ccccn1 |
| 106 | O=C(/N=N/C(=O)Nc1ccccc1)NCc1ccncc1 |
| > 500 | CN(C)CCNC(=O)/N=N/C(=O)Nc1ccccc1 |

system: Escherichia coli; assay: Inhibition of Escherichia coli DdlB assessed as residual activity at 500 uM
How it was run: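 Endpoint phosphate-release assay using purified DdlB with 500 µM test compound, 700 µM D-Ala, 500 µM ATP, in 38.5 mM Hepes pH 8.0 with MgCl2, (NH4)2SO4 and 5% DMSO. Run 30 min at 37 °C, then Biomol reagent and A650 read. Residual activity relative to an uninhibited assay. Mean of two independent experiments.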

| SMILES | Activity [%] |
| --- | --- |
| CC(C)(C)OC(=O)/N=N/C(=O)NCCCl | 7 |
| COC(=O)NNC(=O)NC1CCCCC1 | 1 |
| COC(=O)NNC(=O)NCCCl | 5 |
| CCOC(=O)NNC(=O)Nc1ccc([N+](=O)[O-])cc1 | 1 |
| CCOC(=O)/N=N/C(=O)Nc1ccccc1 | 1 |
| CCOC(=O)NNC(=O)Nc1ccccc1 | 1 |
| COC(=O)/N=N/C(=O)NCCCl | 7 |
| CCOC(=O)NNC(=O)Nc1ccc(F)cc1 | 0 |
| CCOC(=O)/N=N/C(=O)Nc1ccc([N+](=O)[O-])cc1 | 40 |
| CN(C)CCNC(=O)NNC(=O)Nc1ccccc1 | 2 |
| CCOC(=O)/N=N/C(=O)Nc1ccc(F)cc1 | 37 |

Continued, values first:

| Activity [%] | SMILES |
| --- | --- |
| 33 | CCOC(=O)/N=N/C(=O)Nc1cccc(Cl)c1 |
| 0 | CCOC(=O)NNC(=O)Nc1cccc(Cl)c1 |
| 3 | O=C(NCc1cccnc1)NNC(=O)Nc1cccc(Cl)c1 |
| 0 | O=C(NCc1cccnc1)NNC(=O)Nc1ccccc1 |

system: Escherichia coli; assay: Antibacterial activity against Escherichia coli 1411; type: functional
How it was run: (§1)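 Broth microdilution MIC in IsoSensitest broth; inoculum 10⁴ cells per mL for E. coli, 10⁶ cells per mL for S. aureus. Compounds in 2-fold dilution series prepared in 50% DMSO. Incubated 16 h at 37 °C with OD600 read every 10 min, shaken 30 s before each read. MIC = lowest concentration preventing growth.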

| SMILES | MIC [µg/mL] |
| --- | --- |
| CCC(C)c1ccc(NC(=O)/N=N/C(=O)NCCCl)cc1 (stereo not drawn) | > 256 |
| O=C(/N=N/C(=O)NCc1ccccn1)NCCCl | > 256 |
| CC(C)c1ccc(NC(=O)/N=N/C(=O)NCCCl)cc1 | > 256 |
| N[C@@H]1CONC1=O [CYCLOSERINE] | 16 (≈ 157 µM) |
| O=C(/N=N/C(=O)NCCCl)NCCCl | > 256 |

Results, then the compound that gave them:

| MIC [µg/mL] | SMILES |
| --- | --- |
| > 256 | O=C(/N=N/C(=O)NCc1cccnc1)NCc1cccnc1 |
| 64 (≈ 201 µM) | O=C(/N=N/C(=O)Nc1cccc(Cl)c1)NCc1cccnc1 |
| 256 (≈ 885 µM) | O=C(/N=N/C(=O)NC1CCCCC1)NCc1ccncc1 |
| 64 (≈ 212 µM) | O=C(/N=N/C(=O)Nc1ccc(F)cc1)NCc1ccncc1 |
| 128 (≈ 475 µM) | O=C(/N=N/C(=O)NCc1ccncc1)NCCCl |
| 64 (≈ 201 µM) | O=C(/N=N/C(=O)Nc1cccc(Cl)c1)NCc1ccncc1 |
| 64 (≈ 226 µM) | O=C(/N=N/C(=O)Nc1ccccc1)NCc1cccnc1 |
| 64 (≈ 226 µM) | O=C(/N=N/C(=O)Nc1ccccc1)NCc1ccccn1 |
| 64 (≈ 226 µM) | O=C(/N=N/C(=O)Nc1ccccc1)NCc1ccncc1 |

system: Staphylococcus aureus; assay: Antibacterial activity against Staphylococcus aureus 8325-4; type: functional; how it was run: as §1

| SMILES | MIC [µg/mL] |
| --- | --- |
| CCC(C)c1ccc(NC(=O)/N=N/C(=O)NCCCl)cc1 (stereo not drawn) | > 256 |
| O=C(/N=N/C(=O)NCc1ccccn1)NCCCl | > 256 |
| CC(C)c1ccc(NC(=O)/N=N/C(=O)NCCCl)cc1 | > 256 |
| N[C@@H]1CONC1=O [CYCLOSERINE] | 32 (≈ 313 µM) |
| O=C(/N=N/C(=O)NCCCl)NCCCl | > 256 |

Now from value to compound:

| MIC [µg/mL] | SMILES |
| --- | --- |
| > 256 | O=C(/N=N/C(=O)NCc1cccnc1)NCc1cccnc1 |
| 256 (≈ 806 µM) | O=C(/N=N/C(=O)Nc1cccc(Cl)c1)NCc1cccnc1 |
| 128 (≈ 442 µM) | O=C(/N=N/C(=O)NC1CCCCC1)NCc1ccncc1 |
| 128 (≈ 425 µM) | O=C(/N=N/C(=O)Nc1ccc(F)cc1)NCc1ccncc1 |
| > 256 | O=C(/N=N/C(=O)NCc1ccncc1)NCCCl |
| 64 (≈ 201 µM) | O=C(/N=N/C(=O)Nc1cccc(Cl)c1)NCc1ccncc1 |
| 128 (≈ 452 µM) | O=C(/N=N/C(=O)Nc1ccccc1)NCc1cccnc1 |
| 64 (≈ 226 µM) | O=C(/N=N/C(=O)Nc1ccccc1)NCc1ccccn1 |
| 128 (≈ 452 µM) | O=C(/N=N/C(=O)Nc1ccccc1)NCc1ccncc1 |

system: Escherichia coli; assay: Antibacterial activity against acrAB deficient Escherichia coli 1411; type: functional; how it was run: as §1

| SMILES | MIC [µg/mL] |
| --- | --- |
| CCC(C)c1ccc(NC(=O)/N=N/C(=O)NCCCl)cc1 (stereo not drawn) | > 256 |
| O=C(/N=N/C(=O)NCc1ccccn1)NCCCl | > 256 |
| CC(C)c1ccc(NC(=O)/N=N/C(=O)NCCCl)cc1 | > 256 |
| N[C@@H]1CONC1=O [CYCLOSERINE] | 16 (≈ 157 µM) |
| O=C(/N=N/C(=O)NCCCl)NCCCl | > 256 |

Further lines, results first:

| MIC [µg/mL] | SMILES |
| --- | --- |
| > 256 | O=C(/N=N/C(=O)NCc1cccnc1)NCc1cccnc1 |
| 64 (≈ 201 µM) | O=C(/N=N/C(=O)Nc1cccc(Cl)c1)NCc1cccnc1 |
| 256 (≈ 885 µM) | O=C(/N=N/C(=O)NC1CCCCC1)NCc1ccncc1 |
| 64 (≈ 212 µM) | O=C(/N=N/C(=O)Nc1ccc(F)cc1)NCc1ccncc1 |
| 128 (≈ 475 µM) | O=C(/N=N/C(=O)NCc1ccncc1)NCCCl |
| 64 (≈ 201 µM) | O=C(/N=N/C(=O)Nc1cccc(Cl)c1)NCc1ccncc1 |
| 64 (≈ 226 µM) | O=C(/N=N/C(=O)Nc1ccccc1)NCc1cccnc1 |
| 64 (≈ 226 µM) | O=C(/N=N/C(=O)Nc1ccccc1)NCc1ccccn1 |
| 32 (≈ 113 µM) | O=C(/N=N/C(=O)Nc1ccccc1)NCc1ccncc1 |
